The test system of experiment [1] is Vero. The experiment can be described thus: Cytotoxicity against African green monkey Vero cells assessed as reduction in cell viability using compound addition to cell culture cells in lag phase of growth and incubated for 48 hrs by MTT assay. Format: cell-based, Chlorocebus sabaeus. The settings on record: Chlorocebus sabaeus, Vero, 48 h; read-out: IC50. For orientation: Tetrazolium assays rely on reduction of a dye to a coloured formazan, in cell work by metabolically active cells.

Experiment [2] has as its system A549. Description: Cytotoxicity against human A549 cells assessed as reduction in cell viability using compound addition to cell culture cells in lag phase of growth and incubated for 48 hrs by MTT assay. The settings on record: Homo sapiens, A549, 48 h; read-out: IC50. Format: functional, cell-based.
Experiment [3] has as its system HeLa. Description: Cytotoxicity against human HeLa cells assessed as reduction in cell viability using compound addition to cell culture cells in lag phase of growth and incubated for 48 hrs by MTT assay. Format: functional, cell-based. Conditions: Homo sapiens, HeLa, 48 h; read-out: IC50.
Experiment [4] deals with MCF7. Description: Cytotoxicity against human MCF7 cells assessed as reduction in cell viability using compound addition to cell culture cells in lag phase of growth and incubated for 48 hrs by MTT assay. Format: functional, cell-based. Conditions: Homo sapiens, MCF7, 48 h; read-out: IC50.
Experiment [5] has as its system HeLa. The experiment can be described thus: Cytotoxicity against human HeLa cells assessed as reduction in cell viability using compound addition to cell culture cells in log phase of growth and incubated for 48 hrs by MTT assay. The format is functional, cell-based. Conditions: Homo sapiens, HeLa, 48 h; read-out: IC50.
In experiment [6] the test system is Vero. The experiment can be described thus: Cytotoxicity against African green monkey Vero cells assessed as reduction in cell viability using compound addition to cell culture cells in log phase of growth and incubated for 48 hrs by MTT assay. The format is cell-based, Chlorocebus sabaeus. Conditions: Chlorocebus sabaeus, Vero, 48 h; read-out: IC50.
Experiment [7] has as its system MCF7. Description: Ratio of IC50 for cytotoxicity against human MCF7 cells using compound addition to cell culture cells in lag phase of growth and incubated for 48 hrs by MTT assay to IC50 for cytotoxicity against human MCF7 cells using compound addition to cell culture cells in log phase of growth and incubated for 48 hrs by MTT assay. Format: functional.
Experiment [8] deals with MCF7. The experiment can be described thus: Cytotoxicity against human MCF7 cells assessed as reduction in cell viability using compound addition to cell culture cells in log phase of growth and incubated for 48 hrs by MTT assay. The settings on record: Homo sapiens, MCF7, 48 h; read-out: IC50. The format is functional, cell-based.
For experiment [9], the system named is A549. The experiment can be described thus: Cytotoxicity against human A549 cells assessed as reduction in cell viability using compound addition to cell culture cells in log phase of growth and incubated for 48 hrs by MTT assay. Conditions: Homo sapiens, A549, 48 h; read-out: IC50. Format: functional, cell-based.
Experiment [10] has as its system HeLa. The experiment can be described thus: Induction of apoptosis in human HeLa cells assessed as increase in caspase-3 activity by measuring pNA release level at 8 uM incubated for 4 hrs using c-DEVD-pNA substrate by colorimetric assay. Format: functional. The gist of the method:
(§1)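 HeLa cells in DMEM with 10% FBS were exposed for 4 h (fixed 24 or 32 level for 8 h). Staurosporine for 4 h served as the positive control. Cells were lysed at 4 °C for 10 min and centrifuged, and supernatant protein was measured by Bradford. Caspase-3 activity was read colorimetrically as nmol pNA/min/mL, with treated/untreated OD ratios. Values are means ± SD of three independent experiments in triplicate.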

Experiment [11] deals with MCF7 (Homo sapiens). Description: Ratio of IC50 for cytotoxicity against human MCF7 cells incubated for 48 hrs to IC50 for cytotoxicity against human MCF7 cells incubated for 72 hrs.
Experiment [12] concerns HeLa. The experiment can be described thus: Induction of apoptosis in human HeLa cells assessed as increase in caspase-3 activity by measuring pNA release level at 12 uM incubated for 4 hrs using c-DEVD-pNA substrate by colorimetric assay. The format is functional. The gist of the method:
as §1

For experiment [13], the system named is HeLa. The experiment can be described thus: Induction of apoptosis in human HeLa cells assessed as […] by measuring pNA release level at 32 uM incubated for 8 hrs using c-DEVD-pNA substrate by colorimetric assay. Format: functional, cell-based. In short, it runs like this:
as §1

Experiment [14] concerns MCF7. The experiment can be described thus: Ratio of IC50 for cytotoxicity against human MCF7 cells incubated for 48 hrs to IC50 for cytotoxicity against human MCF7 cells incubated for 72 hrs. The format is functional.
The subject of experiment [15] is MCF7 (Homo sapiens). The experiment can be described thus: Ratio of IC50 for cytotoxicity against human MCF7 cells incubated for 48 hrs to IC50 for cytotoxicity against human MCF7 cells incubated for 72 hrs. The source holds these as a separate data set.
Experiment [16] concerns HeLa. The experiment can be described thus: Induction of apoptosis in human HeLa cells assessed as increase in caspase-3 activity by measuring pNA release level at 16 uM incubated for 4 hrs using c-DEVD-pNA substrate by colorimetric assay. Format: functional. The gist of the method: as §1
The subject of experiment [17] is HeLa. The experiment can be described thus: Induction of apoptosis in human HeLa cells assessed as increase in caspase-3 activity by measuring pNA release level at 32 uM incubated for 4 hrs using c-DEVD-pNA substrate by colorimetric assay. Format: functional. The gist of the method:
as §1

The test system of experiment [18] is HeLa. The experiment can be described thus: Induction of apoptosis in human HeLa cells assessed as increase in caspase-3 activity by measuring pNA release level at 24 uM incubated for 4 hrs using c-DEVD-pNA substrate by colorimetric assay. Format: functional. In short, it runs like this: as §1
Experiment [19] has as its system HeLa. Description: Induction of apoptosis in human HeLa cells assessed increase in DNA fragmentation at 16 uM incubated for 12 hrs by ethidium bromide staining based agarose gel electrophoresis. The format is functional, cell-based. The gist of the method:
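HeLa cells were incubated with the compounds at varying concentrations for 12 or 24 h. Controls were DMSO (solvent) and staurosporine 2 µM (positive). Adherent and floating cells were pooled, centrifuged at 500 g and washed twice in cold PBS. Genomic DNA was extracted with a kit, run on 1.8% agarose, stained with ethidium bromide and viewed under UV.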

The test system of experiment [20] is HeLa. Description: Induction of apoptosis in human HeLa cells assessed increase in apoptotic nuclei formation at 8 uM incubated for 12 hrs by Hoechst 33342 staining based fluorescence microscopy. The format is functional.
Experiment [21] concerns HeLa. The experiment can be described thus: Induction of apoptosis in human HeLa cells at 10 uM incubated for 4 hrs by annexin V and propidium iodide staining based flow cytometry. Format: functional, cell-based. A general note: A flow cytometer gives signals particle by particle.
Experiment [22] concerns HeLa. The experiment can be described thus: Induction of cell cycle arrest in human HeLa cells assessed increase in subG1 phase accumulation at 24 uM incubated for 12 hrs by 33342 propidium iodide based flow cytometry relative to untreated control. Format: functional.
For experiment [23], the system named is HeLa. The experiment can be described thus: Induction of apoptosis in human HeLa cells assessed increase in phosphatidylserine externalization at 2 uM incubated for 4 hrs by annexin V and propidium iodide staining based flow cytometry. The format is functional, cell-based.
Experiment [24] concerns HeLa. Description: Induction of apoptosis in human HeLa cells assessed as increase in caspase-3 activity by measuring pNA release level at 24 uM incubated for 8 hrs using c-DEVD-pNA substrate by colorimetric assay. The format is functional. In short, it runs like this: as §1
Experiment [25] deals with HeLa. Description: Induction of cell cycle arrest in human HeLa cells assessed increase in hypoploid phase accumulation at 24 uM incubated for 12 hrs by […] propidium iodide based flow cytometry relative to untreated control. Format: functional.
The test system of experiment [26] is HeLa. Description: Induction of apoptosis in human HeLa cells at 12 uM incubated for 4 hrs by annexin V and propidium iodide staining based flow cytometry. The format is functional, cell-based.

Activity calls are given as the source filed them. No cut-off for these calls is given here.

The IC50 is the concentration that inhibits the measured activity by half.

As to `CCCC(=O)OCC1=C(C)C[C@H]([C@@H](C)[C@H]2CC[C@H]3[C@@H]4C[C@H]5O[C@]56C(=O)C=CC(=O)[C@]6(C)[C@H]4CC[C@]23C)OC1=O`, the IC50 in [1] worked out at 3800 nM; in experiment [2] it was 6700 nM; in experiment [3] it was 8300 nM; in [4], 11500 nM; in experiment [5], 7900 nM; in experiment [6] it was 2100 nM. The IC50 in [8] amounted to 2800 nM; in experiment [9], 4300 nM. Also, the “Ratio IC50” value in experiment [7] is recorded as over 3.
For the compound `CCC(=O)OCC1=C(C)C[C@H]([C@@H](C)[C@H]2CC[C@H]3[C@@H]4C[C@H]5O[C@]56[C@@H](O)C=CC(=O)[C@]6(C)[C@H]4CC[C@]23C)OC1=O`, the Activity is 0.52 nmol/min/mL in experiment [10]; 0.52 nmol/min/mL in [12]; 1.02 nmol/min/mL in [16]; 1.67 nmol/min/mL in experiment [17]; 1.9 nmol/min/mL in [18]. Further, the half-inhibitory concentration (IC50) in experiment [1] came to 900 nM; in [2] it was 1600 nM; in experiment [3] it was 1600 nM; in [4], 2300 nM; in experiment [5], 1100 nM; in [6] it was 1000 nM. Also, the IC50 was 1200 nM in experiment [8] and 2100 nM in [9]. Besides, the “Ratio IC50” value in [11], in experiment [14] and in experiment [15] was over 3 each time. In experiment [13], the outcome was Active.
`CC1=C(COC(=O)C(C)(C)C)C(=O)O[C@@H]([C@@H](C)[C@H]2CC[C@H]3[C@@H]4C[C@H]5O[C@]56[C@@H](OC(=O)C(C)(C)C)C=CC(=O)[C@]6(C)[C@H]4CC[C@]23C)C1`: the Activity was determined as 0.26 nmol/min/mL in [10]; 15% in [20]; 0.25 nmol/min/mL in experiment [12]; 0.28 nmol/min/mL in experiment [16]; 0.63 nmol/min/mL in experiment [17]; 0.54 nmol/min/mL in experiment [18]. Moreover, the result in experiment [19], in experiment [13] and in [21] was Active. The IC50 in [1] is 400 nM; in [2] it was 4100 nM; in experiment [3] it was 900 nM; in experiment [4] it was 600 nM; in experiment [5] it was 2400 nM; in experiment [6] it was 500 nM. Moreover, the IC50 was 1200 nM in experiment [8] and 4600 nM in [9]. In addition, in experiment [22], the “fold change (FC)” value is listed as 4 - 6.
Take `CC(=O)OCC1=C(C)C[C@H]([C@@H](C)[C@H]2CC[C@H]3[C@@H]4C[C@H]5O[C@]56[C@@H](OC(C)=O)C=CC(=O)[C@]6(C)[C@H]4CC[C@]23C)OC1=O`: the Activity in experiment [10] was found to be 0.33 nmol/min/mL; in experiment [12] it was 0.42 nmol/min/mL; in experiment [16] it was 0.5 nmol/min/mL; in [17], 0.68 nmol/min/mL; in experiment [18] it was 1.06 nmol/min/mL. Besides, the result in experiment [19] was Active.
In the case of `CC1=C(CO)C(=O)O[C@@H]([C@@H](C)[C@H]2CC[C@H]3[C@@H]4C[C@H]5O[C@]56[C@@H](O)C=CC(=O)[C@]6(C)[C@H]4CC[C@]23C)C1` [WITHAFERIN A], the Activity in experiment [10] was 0.35 nmol/min/mL; in experiment [24] it was 0.6 to 1.9 nmol/min/mL; in [12], 0.41 nmol/min/mL; in [16], 0.47 nmol/min/mL; in experiment [25], 11.3%; in experiment [17], 1.12 nmol/min/mL. Also, in [18], the Activity came to 0.55 nmol/min/mL. Besides, the result in experiment [23] was Active. Further, the IC50 is 6300 nM in experiment [5], 6600 nM in [6], 1300 nM in [8] and 10100 nM in [9]. Also, in experiment [22], the “fold change (FC)” value is reported as 4 - 6. The “Ratio IC50” value in experiment [7] is 2.8.
With `CC1=C(COC(=O)C(C)(C)C)C(=O)O[C@@H]([C@@H](C)[C@H]2CC[C@H]3[C@@H]4C[C@H]5O[C@]56[C@@H](O)C=CC(=O)[C@]6(C)[C@H]4CC[C@]23C)C1`, the Activity in experiment [10] worked out at 0.26 nmol/min/mL; in experiment [20], 28%; in [12] it was 0.61 nmol/min/mL; in experiment [16] it was 0.78 nmol/min/mL; in experiment [17], 0.93 nmol/min/mL; in [18], 1.04 nmol/min/mL. Further, the result in [19], in [13] and in experiment [26] was Active. In addition, the IC50 in experiment [1] was 400 nM; in experiment [2] it was 1800 nM; in experiment [3], 800 nM; in [4] it was 300 nM; in experiment [5], 1700 nM; in experiment [6], 500 nM. The figures for the IC50 in experiment [8] and in experiment [9] were 400 nM and 2100 nM, respectively. In addition, the “fold change (FC)” value in experiment [22] is 4 - 6.
On to `CC1=C(COC(=O)c2ccoc2)C(=O)O[C@@H]([C@@H](C)[C@H]2CC[C@H]3[C@@H]4C[C@H]5O[C@]56[C@@H](O)C=CC(=O)[C@]6(C)[C@H]4CC[C@]23C)C1`, for which the Activity in experiment [10] is 0.44 nmol/min/mL; in experiment [12] it was 0.68 nmol/min/mL; in experiment [16], 0.62 nmol/min/mL; in experiment [17], 1.63 nmol/min/mL; in experiment [18] it was 1.01 nmol/min/mL. In addition, the IC50 in experiment [1] is 2800 nM; in experiment [2], 2300 nM; in [3], 2500 nM; in [4] it was 3000 nM; in experiment [5], 1100 nM; in experiment [6] it was 700 nM. The IC50 is 1000 nM in experiment [8] and 3300 nM in [9]. In addition, in experiment [13], the result was Active. Moreover, in experiment [7], the “Ratio IC50” value is reported as over 3.

The values are drawn from ChEMBL document CHEMBL4190346, “Structure-based design, synthesis, and biological evaluation of withaferin A-analogues as potent apoptotic inducers” (Eur J Med Chem, 2017).
